The values below come from ChEMBL document CHEMBL1140294 (J Med Chem, 2005).

Holding throughout (type): cell-based
The target of series [1] is T1, ATP-dependent translocase ABCB1 (Homo sapiens, UniProt P08183). Briefly: Reversal of P-gp-mediated multidrug resistance in doxorubicin-resistant human K562 cells assessed as drug concentration causing half-maximal increase in nuclear pirarubicin concentration. The conditions noted are these: read-out: Activity.
Series [2] addresses T1, ATP-dependent translocase ABCB1. Nature of the series: Reversal of P-gp-mediated multidrug resistance in doxorubicin-resistant human K562 cells assessed as increase in nuclear pirarubicin concentration.
For series [3] the target is unchanged. Nature of the series: Reversal of P-gp-mediated multidrug resistance in human K562 cells assessed as drug concentration causing 40% increase in nuclear pirarubicin concentration. In short, it runs like this: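 Doxorubicin-resistant K 562 cells in exponential phase. Pirarubicin uptake monitored by fluorescence at 590 nm (ex 480 nm) in HEPES buffer (pH 7.25) at 37 °C. The reported value, [I]0.5, is the modulator concentration giving a 40% increase in nuclear pirarubicin concentration (α = 0.4).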

T1 sequence (P08183 whole entry): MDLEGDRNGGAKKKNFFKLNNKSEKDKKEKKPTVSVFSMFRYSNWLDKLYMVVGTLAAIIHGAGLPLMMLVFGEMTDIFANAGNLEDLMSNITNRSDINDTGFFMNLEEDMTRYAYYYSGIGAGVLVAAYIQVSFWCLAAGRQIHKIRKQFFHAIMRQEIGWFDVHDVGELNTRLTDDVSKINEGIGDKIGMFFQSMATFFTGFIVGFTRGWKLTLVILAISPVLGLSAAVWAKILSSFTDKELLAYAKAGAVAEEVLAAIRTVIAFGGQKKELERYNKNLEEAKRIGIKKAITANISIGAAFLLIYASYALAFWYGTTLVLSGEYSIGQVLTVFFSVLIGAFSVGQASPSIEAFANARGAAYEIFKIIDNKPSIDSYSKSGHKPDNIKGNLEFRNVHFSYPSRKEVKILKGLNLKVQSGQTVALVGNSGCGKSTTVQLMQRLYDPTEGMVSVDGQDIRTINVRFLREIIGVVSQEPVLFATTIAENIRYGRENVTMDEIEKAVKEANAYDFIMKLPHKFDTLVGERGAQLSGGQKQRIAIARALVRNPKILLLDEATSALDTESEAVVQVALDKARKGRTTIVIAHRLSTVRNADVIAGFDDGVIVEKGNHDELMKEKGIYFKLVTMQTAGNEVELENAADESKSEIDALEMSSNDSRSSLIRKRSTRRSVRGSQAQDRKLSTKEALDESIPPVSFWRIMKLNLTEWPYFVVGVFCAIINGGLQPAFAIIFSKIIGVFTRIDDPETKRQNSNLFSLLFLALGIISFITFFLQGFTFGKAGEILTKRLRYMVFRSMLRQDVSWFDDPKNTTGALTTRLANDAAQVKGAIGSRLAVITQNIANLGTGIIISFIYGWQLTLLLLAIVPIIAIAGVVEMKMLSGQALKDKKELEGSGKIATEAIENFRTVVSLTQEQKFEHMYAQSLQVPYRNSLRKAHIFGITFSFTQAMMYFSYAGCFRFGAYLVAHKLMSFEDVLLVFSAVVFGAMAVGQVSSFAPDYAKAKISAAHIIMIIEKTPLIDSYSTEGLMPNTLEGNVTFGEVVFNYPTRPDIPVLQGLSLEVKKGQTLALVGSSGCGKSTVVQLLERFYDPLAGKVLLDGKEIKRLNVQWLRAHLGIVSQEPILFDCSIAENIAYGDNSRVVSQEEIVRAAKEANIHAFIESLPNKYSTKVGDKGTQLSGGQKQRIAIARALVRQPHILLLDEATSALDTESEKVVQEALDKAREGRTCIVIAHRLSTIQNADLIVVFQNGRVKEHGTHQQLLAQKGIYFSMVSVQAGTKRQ

In the case of `COc1cc(/C=C/C(=O)OCCCN(C)CCN(C)CCCOC(=O)c2cc(OC)c(OC)c(OC)c2)cc(OC)c1OC`, the EC50 in series [1] came out at 1300 nM. For the same compound, the Alpha max in series [2] was found to be 0.78.
Take `COc1cc(/C=C/C(=O)OCCCN(C)CCN(C)CCCOC(=O)c2c3ccccc3cc3ccccc23)cc(OC)c1OC`: the EC50 in series [1] was 190 nM. In series [2], the Alpha max is reported as 0.7.
On to `CN(CCCOC(=O)c1c2ccccc2cc2ccccc12)CCN(C)CCCOC(=O)c1c2ccccc2cc2ccccc12`, for which the Activity in series [3] is 0.8 µM. Moreover, the Alpha max in series [2] worked out at 0.5.
Regarding `COc1cc(/C=C/C(=O)OCCCN(C)CCN(C)CCCOC(=O)/C=C/c2cc(OC)c(OC)c(OC)c2)cc(OC)c1OC`, the EC50 in series [1] was determined as 2600 nM. The Alpha max in series [2] is recorded as 0.8.
The like results for `COc1ccc(C(C#N)(CCC(=O)OCCCN(C)CCN(C)CCCOC(=O)c2c3ccccc3cc3ccccc23)C(C)C)cc1OC` (stereo unspecified) were, in that order, 400 nM and 0.74.
The like results for `COc1ccc(C(C#N)(CCC(=O)OCCCN2CCN(CCCOC(=O)c3c4ccccc4cc4ccccc34)CC2)C(C)C)cc1OC` (stereo unspecified) were, in that order, 620 nM and 0.65.
On to `COc1cc(/C=C/C(=O)OCCN(C)CCOC(=O)C2c3ccccc3-c3ccccc32)cc(OC)c1OC`, for which the EC50 in series [1] was found to be 800 nM. In addition, in series [2], the Alpha max came to 0.7.
On to `COc1cc(/C=C/C(=O)OCCCN2CCN(CCCOC(=O)C3c4ccccc4-c4ccccc43)CC2)cc(OC)c1OC`, for which the EC50 in series [1] is 230 nM. Moreover, the Alpha max in series [2] is reported as 0.7.
The like results for `COc1cc(/C=C/C(=O)OCCOCCN(C)CCOCCOC(=O)c2c3ccccc3cc3ccccc23)cc(OC)c1OC` were, in that order, 170 nM and 0.84.
As for `COc1cc(/C=C/C(=O)OCCCN2CCN(CCCOC(=O)/C=C/c3cc(OC)c(OC)c(OC)c3)CC2)cc(OC)c1OC`, the EC50 in series [1] came to 370 nM. In series [2], the Alpha max is 0.8.
The like results for `COc1cc(/C=C/C(=O)OCCCN(C)CCCOC(=O)c2cc(OC)c(OC)c(OC)c2)cc(OC)c1OC` were, in that order, 600 nM and 0.9.
The matching figures for `COc1cc(/C=C/C(=O)OCCN(C)CCOC(=O)c2cc(OC)c(OC)c(OC)c2)cc(OC)c1OC`: 3100 nM and 0.86.
The like results for `COc1cc(/C=C/C(=O)OCCCNCCCOC(=O)c2cc(OC)c(OC)c(OC)c2)cc(OC)c1OC` were, in that order, 500 nM and 1.
Turning to `COc1cc(/C=C/C(=O)OCCN(C)CCOC(=O)c2ccccc2)cc(OC)c1OC`, the EC50 in series [1] was determined as 3700 nM. For the same compound, the Alpha max in series [2] amounted to 0.86.
The like results for `COc1cc(/C=C/C(=O)OCCCN(C)CCCOC(=O)c2c3ccccc3cc3ccccc23)cc(OC)c1OC` were, in that order, 180 nM and 0.78.
The like results for `COc1cc(/C=C/C(=O)OCCCNCCCOC(=O)c2c3ccccc3cc3ccccc23)cc(OC)c1OC` were, in that order, 210 nM and 0.74.
The like results for `COc1ccc(C(C#N)(CCC(=O)OCCCNCCCOC(=O)c2c3ccccc3cc3ccccc23)C(C)C)cc1OC` (stereo unspecified) were, in that order, 2100 nM and 0.9.
As for `COc1cc(/C=C/C(=O)OCCCCCN(C)CCCCCOC(=O)c2c3ccccc3cc3ccccc23)cc(OC)c1OC`, in series [1], the EC50 was found to be 100 nM. Further, the Alpha max in series [2] turned out to be 0.8.
`COc1cc(/C=C/C(=O)OCCN(C)CCOC(=O)c2ccc(OC)c(OC)c2OC)cc(OC)c1OC`: the EC50 in series [1] stood at 6400 nM. Besides, the Alpha max in series [2] is listed as 0.8.
The like results for `COc1cc(/C=C/C(=O)OCCCCCCCN(C)CCCCCCCOC(=O)c2c3ccccc3cc3ccccc23)cc(OC)c1OC` were, in that order, 150 nM and 0.55.
Regarding `COc1cc(/C=C/C(=O)OCCOCCN(C)CCOCCOC(=O)c2cc(OC)c(OC)c(OC)c2)cc(OC)c1OC`, in series [1], the EC50 turned out to be 4200 nM. In addition, in series [2], the Alpha max was 0.9.
The matching figures for `COc1cc(/C=C/C(=O)OCCOCCNCCOCCOC(=O)c2cc(OC)c(OC)c(OC)c2)cc(OC)c1OC`: 7000 nM and 1.
Regarding `COc1cc(/C=C/C(=O)OCCCN(C)CCN(C)CCCOC(=O)C2c3ccccc3-c3ccccc32)cc(OC)c1OC`, the EC50 in series [1] was 570 nM. The Alpha max in series [2] was 0.64.
The matching figures for `COc1cc(/C=C/C(=O)OCCCCCN(C)CCCCCOC(=O)C2c3ccccc3-c3ccccc32)cc(OC)c1OC`: 110 nM and 0.83.
The matching figures for `COc1cc(/C=C/C(=O)OCCCCCCN(C)CCCCCCOC(=O)c2cc(OC)c(OC)c(OC)c2)cc(OC)c1OC`: 2000 nM and 0.6.
`COc1cc(/C=C/C(=O)OCCCCCCCN(C)CCCCCCCOC(=O)c2cc(OC)c(OC)c(OC)c2)cc(OC)c1OC`: the EC50 in series [1] was 1000 nM. Further, in series [2], the Alpha max was determined as 0.55.
The like results for `COc1ccc(C(C#N)(CCCN(C)c2c3ccccc3cc3ccccc23)C(C)C)cc1OC` (stereo unspecified) were, in that order, 50 nM and 0.7.
The like results for `COc1cc(/C=C/C(=O)OCCCCCN(C)CCCCCOC(=O)c2cc(OC)c(OC)c(OC)c2)cc(OC)c1OC` were, in that order, 800 nM and 0.84.
As to `COc1cc(/C=C/C(=O)OCCCN2CCN(CCCOC(=O)c3cc(OC)c(OC)c(OC)c3)CC2)cc(OC)c1OC`, the EC50 in series [1] was 380 nM. For the same compound, in series [2], the Alpha max is 0.61.
For `O=C(OCCCN1CCN(CCCOC(=O)c2c3ccccc3cc3ccccc23)CC1)c1c2ccccc2cc2ccccc12`, in series [3], the Activity is 2.5 µM. Moreover, the Alpha max in series [2] is on record as 0.5.
As for `COc1cc(/C=C/C(=O)OCCCCCCN(C)CCCCCCOC(=O)c2c3ccccc3cc3ccccc23)cc(OC)c1OC`, the EC50 in series [1] is 610 nM. Also, the Alpha max in series [2] is listed as 0.68.
The like results for `COc1cc(/C=C/C(=O)OCCN(C)CCOC(=O)c2c3ccccc3cc3ccccc23)cc(OC)c1OC` were, in that order, 1000 nM and 0.84.
The like results for `COc1cc(/C=C/C(=O)OCCCN2CCN(CCCOC(=O)c3c4ccccc4cc4ccccc34)CC2)cc(OC)c1OC` were, in that order, 160 nM and 0.9.
